# Test results reported in ChEMBL document CHEMBL5724801, “EUbOPEN Chemogenomics Library - Multiplex” (2024).
# Values joined by “and” are separate entries in the source; they are usually repeats but may differ in a detail not shown here. Equal entries are not always repeated.
# System: HEK-293T
# Assay: Multiplex assay against HEK293T
# Assay type: toxicity, cell-based
# Conditions: human
# In short: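 Imaging took place on a CQ1 microscope at 37°C and 5% CO2 once compound had been added to live cells stained at seeding with Hoechst33342, BioTracker Green Microtubule Cytoskeleton Dye, MitoTracker Red and Annexin V Alexa Fluor 680. CellPathfinder machine-learning gating classed cells as Hoechst high-intensity objects or normal cells, classed normal cells as having healthy, pyknosed or fragmented nuclei, and classed pyknosed cells as mitotic or apoptotic. Tubulin, mitochondrial-mass and membrane-permeability phenotypes are per cents of the healthy-nucleus cells.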
# [1] = 12 h, 1 µM, compound concentration 1 uM
# [2] = 12 h, 10 µM, compound concentration 10 uM
# [3] = 24 h, 1 µM, compound concentration 1 uM
# [4] = 24 h, 10 µM, compound concentration 10 uM
# [5] = 48 h, 1 µM, compound concentration 1 uM
# [6] = 48 h, 10 µM, compound concentration 10 uM
structure (smiles),measurement,setting,value
Cl.Clc1ccc2nsnc2c1NC1=NCCN1 [TIZANIDINE HYDROCHLORIDE],Population Apoptotic (%),[1],39% and 44%
same,Population Fragmented Nuclei (%),[1],9% and 2%
same,Population Healthy Nuclei (%),[1],80% and 83%
same,Population Hoechst High Intensity Objects (%),[1],8% and 9%
same,Population Membrane Permeable-Phenotype (%),[1],0%
same,Population Mitochondria Different-Phenotype (%),[1],36% and 62%
same,Population Mitotic Cells (%),[1],60% and 55%
same,Population Normal (%),[1],91% and 90%
same,Population Pyknosed Nuclei (%),[1],9% and 13%
same,Population Tubulin-Different-Phenotype (%),[1],26% and 20%
same,Total Cell Count,[1],474 and 373
same,Population Apoptotic (%),[2],30% and 46%
same,Population Fragmented Nuclei (%),[2],9% and 7%
same,Population Healthy Nuclei (%),[2],80% and 79%
same,Population Hoechst High Intensity Objects (%),[2],6% and 4%
same,Population Membrane Permeable-Phenotype (%),[2],0%
same,Population Mitochondria Different-Phenotype (%),[2],45% and 67%
same,Population Mitotic Cells (%),[2],70% and 53%
same,Population Normal (%),[2],93% and 95%
same,Population Pyknosed Nuclei (%),[2],9% and 13%
same,Population Tubulin-Different-Phenotype (%),[2],32% and 27%
same,Total Cell Count,[2],450 and 343
same,Population Apoptotic (%),[3],32% and 45%
same,Population Fragmented Nuclei (%),[3],11% and 10%
same,Population Healthy Nuclei (%),[3],79% and 80%
same,Population Hoechst High Intensity Objects (%),[3],4% and 5%
same,Population Membrane Permeable-Phenotype (%),[3],0%
same,Population Mitochondria Different-Phenotype (%),[3],20% and 38%
same,Population Mitotic Cells (%),[3],67% and 54%
same,Population Normal (%),[3],95% and 94%
same,Population Pyknosed Nuclei (%),[3],8%
same,Population Tubulin-Different-Phenotype (%),[3],17% and 15%
same,Total Cell Count,[3],597 and 434
same,Population Apoptotic (%),[4],32% and 29%
same,Population Fragmented Nuclei (%),[4],11% and 10%
same,Population Healthy Nuclei (%),[4],78% and 81%
same,Population Hoechst High Intensity Objects (%),[4],5% and 6%
same,Population Membrane Permeable-Phenotype (%),[4],1% and 0%
same,Population Mitochondria Different-Phenotype (%),[4],23% and 46%
same,Population Mitotic Cells (%),[4],67% and 70%
same,Population Normal (%),[4],94% and 93%
same,Population Pyknosed Nuclei (%),[4],9% and 7%
same,Population Tubulin-Different-Phenotype (%),[4],18%
same,Total Cell Count,[4],621 and 443
same,Population Apoptotic (%),[5],17% and 33%
same,Population Fragmented Nuclei (%),[5],16% and 14%
same,Population Healthy Nuclei (%),[5],77% and 79%
same,Population Hoechst High Intensity Objects (%),[5],2% and 3%
same,Population Membrane Permeable-Phenotype (%),[5],3% and 1%
same,Population Mitochondria Different-Phenotype (%),[5],13% and 19%
same,Population Mitotic Cells (%),[5],82% and 66%
same,Population Normal (%),[5],97% and 96%
same,Population Pyknosed Nuclei (%),[5],6%
same,Population Tubulin-Different-Phenotype (%),[5],10% and 7%
same,Total Cell Count,[5],1005 and 661
same,Population Apoptotic (%),[6],24% and 25%
same,Population Fragmented Nuclei (%),[6],19% and 13%
same,Population Healthy Nuclei (%),[6],74% and 81%
same,Population Hoechst High Intensity Objects (%),[6],3% and 5%
same,Population Membrane Permeable-Phenotype (%),[6],1%
same,Population Mitochondria Different-Phenotype (%),[6],13% and 23%
same,Population Mitotic Cells (%),[6],75%
same,Population Normal (%),[6],96% and 94%
same,Population Pyknosed Nuclei (%),[6],5% and 4%
same,Population Tubulin-Different-Phenotype (%),[6],10% and 19%
same,Total Cell Count,[6],995 and 600
CCCC(CCC)C(=O)O [VALPROIC ACID],Population Apoptotic (%),[1],39% and 28%
same,Population Fragmented Nuclei (%),[1],6% and 5%
same,Population Healthy Nuclei (%),[1],81% and 79%
same,Population Hoechst High Intensity Objects (%),[1],6% and 5%
same,Population Membrane Permeable-Phenotype (%),[1],0%
same,Population Mitochondria Different-Phenotype (%),[1],29% and 46%
same,Population Mitotic Cells (%),[1],60% and 71%
same,Population Normal (%),[1],93% and 94%
same,Population Pyknosed Nuclei (%),[1],12% and 15%
same,Population Tubulin-Different-Phenotype (%),[1],20% and 16%
same,Total Cell Count,[1],513 and 367
same,Population Apoptotic (%),[2],34% and 44%
same,Population Fragmented Nuclei (%),[2],6% and 7%
same,Population Healthy Nuclei (%),[2],82% and 81%
same,Population Hoechst High Intensity Objects (%),[2],6%
same,Population Membrane Permeable-Phenotype (%),[2],0%
same,Population Mitochondria Different-Phenotype (%),[2],40% and 49%
same,Population Mitotic Cells (%),[2],66% and 55%
same,Population Normal (%),[2],93%
same,Population Pyknosed Nuclei (%),[2],11%
same,Population Tubulin-Different-Phenotype (%),[2],26% and 20%
same,Total Cell Count,[2],455 and 446
same,Population Apoptotic (%),[3],28% and 45%
same,Population Fragmented Nuclei (%),[3],8% and 6%
same,Population Healthy Nuclei (%),[3],78% and 83%
same,Population Hoechst High Intensity Objects (%),[3],4%
same,Population Membrane Permeable-Phenotype (%),[3],1% and 0%
same,Population Mitochondria Different-Phenotype (%),[3],22% and 26%
same,Population Mitotic Cells (%),[3],71% and 54%
same,Population Normal (%),[3],95%
same,Population Pyknosed Nuclei (%),[3],12% and 9%
same,Population Tubulin-Different-Phenotype (%),[3],16% and 10%
same,Total Cell Count,[3],663 and 469
same,Population Apoptotic (%),[4],28% and 23%
same,Population Fragmented Nuclei (%),[4],9% and 8%
same,Population Healthy Nuclei (%),[4],81% and 86%
same,Population Hoechst High Intensity Objects (%),[4],4% and 3%
same,Population Membrane Permeable-Phenotype (%),[4],0%
same,Population Mitochondria Different-Phenotype (%),[4],16% and 30%
same,Population Mitotic Cells (%),[4],71% and 76%
same,Population Normal (%),[4],95% and 96%
same,Population Pyknosed Nuclei (%),[4],9% and 5%
same,Population Tubulin-Different-Phenotype (%),[4],15% and 11%
same,Total Cell Count,[4],649 and 593
same,Population Apoptotic (%),[5],19% and 36%
same,Population Fragmented Nuclei (%),[5],14% and 10%
same,Population Healthy Nuclei (%),[5],78% and 81%
same,Population Hoechst High Intensity Objects (%),[5],2% and 3%
same,Population Membrane Permeable-Phenotype (%),[5],3% and 1%
same,Population Mitochondria Different-Phenotype (%),[5],11% and 17%
same,Population Mitotic Cells (%),[5],80% and 63%
same,Population Normal (%),[5],97% and 96%
same,Population Pyknosed Nuclei (%),[5],6% and 8%
same,Population Tubulin-Different-Phenotype (%),[5],9% and 10%
same,Total Cell Count,[5],1112 and 700
same,Population Apoptotic (%),[6],21% and 27%
same,Population Fragmented Nuclei (%),[6],15% and 13%
same,Population Healthy Nuclei (%),[6],79% and 82%
same,Population Hoechst High Intensity Objects (%),[6],3% and 1%
same,Population Membrane Permeable-Phenotype (%),[6],1% and 2%
same,Population Mitochondria Different-Phenotype (%),[6],11% and 12%
same,Population Mitotic Cells (%),[6],78% and 72%
same,Population Normal (%),[6],96% and 98%
same,Population Pyknosed Nuclei (%),[6],5% and 4%
same,Population Tubulin-Different-Phenotype (%),[6],9% and 6%
same,Total Cell Count,[6],1088 and 947
